Experimental data: ChEMBL document CHEMBL1125673, “Synthesis and antiretrovirus properties of 5'-isocyano-5'-deoxythymidine, 5'-isocyano-2',5'-dideoxyuridine, 3'-azido-5'-isocyano-3',5'-dideoxythymidine, and 3'-azido-5'-isocyano-2',3',5'-trideoxyuridine” (J Med Chem, 1991)
≈ marks a conversion by molar mass, not a printed value.

Columns and labels:
[1] = system: Human immunodeficiency virus 1; assay: Concentration of compound required to inhibit HIV-1 replication in MT-4 cells by 50%; type: functional, organism-based; conditions: Human immunodeficiency virus 1, MT4
Procedure, shortened: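 HIV-1 strain HTLV-III_B infection of human MT-4 lymphocytes; EC50 is the compound concentration that inhibits virus-induced cytopathogenicity by 50%.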

MT4 = assay: Concentration of compound required to reduce MT-4 cells viability by 50%.; type: functional; conditions: Homo sapiens
Procedure, shortened: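 Uninfected human MT-4 lymphocyte cultures exposed to compound; CC50 is the concentration that lowers cell viability by 50%.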

[2] = Minimal inhibitory concentration was measured as compound concentration that causes a microscopically visible alteration of C3H cell morphology.; type: functional; conditions: Mus musculus
Procedure, shortened: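 C3H murine embryo fibroblasts exposed to compound and examined by microscope; the minimal inhibitory concentration is the lowest level giving a visible change in cell morphology.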

C3H/3T3 = assay: Concentration of compound required to inhibit […] MSV-induced transformation of C3H/3T3 cells by 50%.; type: functional, cell-based; conditions: Mus musculus
Procedure, shortened: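 Moloney murine sarcoma virus (MSV) infection of murine embryo fibroblast C3H/3T3 cells; EC50 is the compound concentration that inhibits MSV-induced cell transformation by 50%.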

SMILES	EC50 [1] [µM]	CC50 (MT4) [µM]	MIC [2] [µM]	EC50 (C3H/3T3) [nM]
[C-]#[N+]C[C@H]1OC(n2cc(C)c(=O)[nH]c2=O)C[C@H]1N=[N+]=[N-] (stereo partly specified)	> 40	122	–	–
[C-]#[N+]C[C@H]1OC(n2cc(C)c(=O)[nH]c2=O)C[C@H]1O (stereo partly specified)	> 200	144	3.2 (≈ 0.804 µg/mL)	> 3200
Cc1cn([C@H]2C[C@H](N=[N+]=[N-])[C@@H](CO)O2)c(=O)[nH]c1=O [ZIDOVUDINE]	0.004	20	> 400	20
[C-]#[N+]C[C@H]1OC(n2ccc(=O)[nH]c2=O)C[C@H]1O (stereo partly specified)	> 200	125	3.2 (≈ 0.759 µg/mL)	> 3200
[C-]#[N+]C[C@H]1OC(n2ccc(=O)[nH]c2=O)C[C@H]1N=[N+]=[N-] (stereo partly specified)	> 40	104	–	–
